Source: ChEMBL document CHEMBL1147968, “Novel lbeta-methylcarbapenems having cyclic sulfonamide moieties: synthesis and evaluation of in vitro antibacterial activity” (2007)

Tests used:
Pasteurella multocida = test: Antibacterial activity against Pasteurella multocida after 18 to 24 hrs by agar dilution method; assay type: functional
Method in brief: (§1)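 MICs were determined by agar dilution on test agar. An overnight tryptosoy broth culture was diluted in the same broth to about 10⁶ cells/mL and spotted with an inoculating device onto agar containing serial twofold dilutions of compound. Plates were incubated at 37 °C for 18–20 h, and the MIC was the lowest concentration with no visible growth.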

Pseudomonas aeruginosa [1] = test: Antibacterial activity against Pseudomonas aeruginosa 5455 after 18 to 24 hrs by agar dilution method; assay type: functional; method in brief: as §1
[2] = Antibacterial activity against Salmonella give after 18 to 24 hrs by agar dilution method; assay type: functional, Salmonella enterica subsp. enterica serovar Give; conditions: Salmonella enterica; method in brief: as §1
Salmonella = test: Antibacterial activity against Salmonella orion after 18 to 24 hrs by agar dilution method; assay type: functional; method in brief: as §1
Micrococcus luteus = test: Antibacterial activity against Micrococcus luteus ATCC 9341 after 18 to 24 hrs by agar dilution method; assay type: functional; method in brief: as §1
Escherichia coli [3] = test: Antibacterial activity against Escherichia coli TEM after 18 to 24 hrs by agar dilution method; assay type: functional; method in brief: as §1
Staphylococcus aureus [4] = test: Antibacterial activity against Staphylococcus aureus 209P after 18 to 24 hrs by agar dilution method; assay type: functional; method in brief: as §1
Streptococcus pneumoniae = test: Antibacterial activity against Streptococcus pneumoniae 0025 after 18 to 24 hrs by agar dilution method; assay type: functional; method in brief: as §1
Escherichia coli [5] = test: Antibacterial activity against Escherichia coli 086 after 18 to 24 hrs by agar dilution method; assay type: functional; method in brief: as §1
Streptococcus agalactiae [6] = test: Antibacterial activity against Streptococcus agalactiae B after 18 to 24 hrs by agar dilution method; assay type: functional; method in brief: as §1
Enterococcus faecalis = test: Antibacterial activity against Enterococcus faecalis 2347 after 18 to 24 hrs by agar dilution method; assay type: functional; method in brief: as §1
Haemophilus influenzae = test: Antibacterial activity against Haemophilus influenzae 1210 after 18 to 24 hrs by agar dilution method; assay type: functional; method in brief: as §1
Priestia megaterium = test: Antibacterial activity against Bacillus megaterium after 18 to 24 hrs by agar dilution method; assay type: functional; method in brief: as §1
Trueperella pyogenes = test: Antibacterial activity against Corynebacterium pyogenes after 18 to 24 hrs by agar dilution method; assay type: functional; method in brief: as §1
Salmonella typhi = test: Antibacterial activity against Salmonella typhi after 18 to 24 hrs by agar dilution method; assay type: functional, Salmonella enterica subsp. enterica serovar Typhi; conditions: Salmonella enterica
Method in brief: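 Agar dilution on test agar with serial twofold dilutions of compound. Overnight tryptosoy broth cultures diluted in the same broth to about 10⁶ cells/mL, then applied with an inoculating device. Plates incubated at 37 °C for 18–20 h.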

Escherichia coli [7] = test: Antibacterial activity against Escherichia coli 0114 after 18 to 24 hrs by agar dilution method; assay type: functional; method in brief: as §1
Escherichia coli [8] = test: Antibacterial activity against Escherichia coli 1507 after 18 to 24 hrs by agar dilution method; assay type: functional; method in brief: as §1
Escherichia coli [9] = test: Antibacterial activity against Escherichia coli V6311/65 after 18 to 24 hrs by agar dilution method; assay type: functional; method in brief: as §1
Escherichia coli [10] = test: Antibacterial activity against Escherichia coli 0126 after 18 to 24 hrs by agar dilution method; assay type: functional; method in brief: as §1
Proteus mirabilis [11] = test: Antibacterial activity against Proteus mirabilis 174/3 after 18 to 24 hrs by agar dilution method; assay type: functional; method in brief: as §1
Staphylococcus aureus [12] = test: Antibacterial activity against Staphylococcus aureus 503 after 18 to 24 hrs by agar dilution method; assay type: functional; method in brief: as §1
Enterococcus durans = test: Antibacterial activity against Streptococcus durans D after 18 to 24 hrs by agar dilution method; assay type: functional; method in brief: as §1
Serratia marcescens [13] = test: Antibacterial activity against Serratia marcescens 370 after 18 to 24 hrs by agar dilution method; assay type: functional; method in brief: as §1
Enterobacter cloacae [14] = test: Antibacterial activity against Enterobacter cloacae 34 after 18 to 24 hrs by agar dilution method; assay type: functional; method in brief: as §1
Streptococcus pyogenes = test: Antibacterial activity against Streptococcus pyogenes 9889 after 18 to 24 hrs by agar dilution method; assay type: functional
Method in brief: (§2)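 Agar dilution on test agar holding serial twofold dilutions of compound. Overnight tryptosoy broth cultures were diluted in the same broth to about 10⁶ cells/mL and spotted with an inoculating device. Plates were incubated at 37 °C for 18–20 h.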

Klebsiella pneumoniae [15] = test: Antibacterial activity against Klebsiella pneumoniae 477 after 18 to 24 hrs by agar dilution method; assay type: functional; method in brief: as §1
Acinetobacter baumannii = test: Antibacterial activity against Acinetobacter baumannii 2289 after 18 to 24 hrs by agar dilution method; assay type: functional; method in brief: as §1
Providencia rettgeri [16] = test: Antibacterial activity against Proteus rettgeri 937 after 18 to 24 hrs by agar dilution method; assay type: functional; method in brief: as §1
Bacillus subtilis = test: Antibacterial activity against Bacillus subtilis ATCC 6633 after 18 to 24 hrs by agar dilution method; assay type: functional; method in brief: as §1
Staphylococcus aureus [17] = test: Antibacterial activity against Staphylococcus aureus 1218 after 18 to 24 hrs by agar dilution method; assay type: functional; method in brief: as §1
Streptococcus agalactiae [18] = test: Antibacterial activity against Streptococcus agalactiae 32 after 18 to 24 hrs by agar dilution method; assay type: functional; method in brief: as §1
Pseudomonas aeruginosa [19] = test: Antibacterial activity against Pseudomonas aeruginosa 110/2 after 18 to 24 hrs by agar dilution method; assay type: functional; method in brief: as §1
Burkholderia cepacia = test: Antibacterial activity against Pseudomonas cepacia after 18 to 24 hrs by agar dilution method; assay type: functional; method in brief: as §1
Pseudomonas aeruginosa [20] = test: Antibacterial activity against Pseudomonas aeruginosa 880/2 after 18 to 24 hrs by agar dilution method; assay type: functional; method in brief: as §1
Staphylococcus = test: Antibacterial activity against coagulase negative Staphylococcus after 18 to 24 hrs by agar dilution method; assay type: functional; method in brief: as §2
Proteus vulgaris = test: Antibacterial activity against Proteus vulgaris 868 after 18 to 24 hrs by agar dilution method; assay type: functional; method in brief: as §1
Providencia rettgeri [21] = test: Antibacterial activity against Proteus rettgeri 936 after 18 to 24 hrs by agar dilution method; assay type: functional; method in brief: as §1
Enterobacter cloacae [22] = test: Antibacterial activity against Enterobacter cloacae after 18 to 24 hrs by agar dilution method; assay type: functional; method in brief: as §1
Citrobacter freundii = test: Antibacterial activity against Citrobacter freundii 323 after 18 to 24 hrs by agar dilution method; assay type: functional; method in brief: as §1
Salmonella typhimurium = test: Antibacterial activity against Salmonella Typhimurium after 18 to 24 hrs by agar dilution method; assay type: functional, Salmonella enterica subsp. enterica serovar Typhimurium; conditions: Salmonella enterica; method in brief: as §1
Proteus mirabilis [23] = test: Antibacterial activity against Proteus mirabilis 112/3 after 18 to 24 hrs by agar dilution method; assay type: functional; method in brief: as §1
Klebsiella pneumoniae [24] = test: Antibacterial activity against Klebsiella pneumoniae 523 after 18 to 24 hrs by agar dilution method; assay type: functional; method in brief: as §1
[25] = system: Corynebacterium diphtheriae; test: Antibacterial activity against Corynebacterium diphtheriae after 18 to 24 hrs by agar dilution method; assay type: functional; method in brief: as §1
Pseudomonas aeruginosa [26] = test: Antibacterial activity against Pseudomonas aeruginosa 77/2 after 18 to 24 hrs by agar dilution method; assay type: functional; method in brief: as §1
[27] = Antibacterial activity against Salmonella oranienburg after 18 to 24 hrs by agar dilution method; assay type: functional, Salmonella enterica subsp. enterica serovar Oranienburg; conditions: Salmonella enterica; method in brief: as §1
Serratia marcescens [28] = test: Antibacterial activity against Serratia marcescens 6093 after 18 to 24 hrs by agar dilution method; assay type: functional; method in brief: as §1
Staphylococcus aureus [29] = test: Antibacterial activity against Staphylococcus aureus giorgio after 18 to 24 hrs by agar dilution method; assay type: functional; method in brief: as §1
Enterobacter cloacae [30] = test: Antibacterial activity against Enterobacter cloacae 417 after 18 to 24 hrs by agar dilution method; assay type: functional; method in brief: as §1
Serratia marcescens [31] = test: Antibacterial activity against Serratia marcescens 3349 after 18 to 24 hrs by agar dilution method; assay type: functional; method in brief: as §1
Serratia marcescens [32] = test: Antibacterial activity against Serratia marcescens 14273 after 18 to 24 hrs by agar dilution method; assay type: functional; method in brief: as §1
Escherichia coli [33] = test: Antibacterial activity against Escherichia coli 04 after 18 to 24 hrs by agar dilution method; assay type: functional; method in brief: as §1
Pseudomonas aeruginosa [34] = test: Antibacterial activity against Pseudomonas aeruginosa 9027 after 18 to 24 hrs by agar dilution method; assay type: functional; method in brief: as §1

Measured: MIC

C[C@@H](O)[C@H]1C(=O)N2C(C(=O)O)=C(S[C@@H]3CN[C@H](C(=O)N(C)C)C3)[C@H](C)[C@H]12 [MEROPENEM]
0.01 µg/mL: Streptococcus pneumoniae | Salmonella typhi | Escherichia coli [9] | Enterobacter cloacae [22] | Enterobacter cloacae [30]
12.5 µg/mL: Enterococcus faecalis | Acinetobacter baumannii
3.12 µg/mL: Haemophilus influenzae
0.013 µg/mL: Streptococcus pyogenes
0.049 µg/mL: Streptococcus agalactiae [18] | Serratia marcescens [31] | Escherichia coli [33]
1.56 µg/mL: Pseudomonas aeruginosa [1]
6.25 µg/mL: Staphylococcus aureus [17]
0.2 µg/mL: Pseudomonas aeruginosa [20] | Serratia marcescens [32]
0.1 µg/mL: Salmonella | Staphylococcus aureus [4] | Proteus mirabilis [11] | Proteus vulgaris | Providencia rettgeri [21] | Proteus mirabilis [23] | Staphylococcus aureus [29]
0.4 µg/mL: Pseudomonas aeruginosa [19] | Burkholderia cepacia | Pseudomonas aeruginosa [34]
0.02 µg/mL: [2] | Escherichia coli [3] | Escherichia coli [7] | Escherichia coli [8] | [25]
0.8 µg/mL: Enterococcus durans | Pseudomonas aeruginosa [26]
0.098 µg/mL: Staphylococcus
0.025 µg/mL: Enterobacter cloacae [14] | Citrobacter freundii | Klebsiella pneumoniae [24]
0.05 µg/mL: all other assays above
